# Results taken from ChEMBL document CHEMBL3994650, “New 1,4-dihydro[1,8]naphthyridine derivatives as DNA gyrase inhibitors” (Bioorg Med Chem Lett, 2017).
# Calls of active or inactive are those of the source. The rule behind the calls is not given here.
# Assays:
# [1] = Selectivity index, ratio of IC50 for mouse NIH/3T3 cells to MIC90 for Klebsiella pneumoniae ATCC 700603; format: toxicity; settings: read-out: Selectivity Index
# [2] = Selectivity index, ratio of IC50 for mouse NIH/3T3 cells to MIC90 for Listeria monocytogenes ATCC 7644; format: toxicity; settings: read-out: Selectivity Index
# Salmonella typhimurium [3] = test: Mutagenicity in Salmonella typhimurium TA98 assessed as increase in revertant colonies at 0.156 mg/ml in presence of Sprague-Dawley rat liver S9 fraction by Ames test relative to basal level; format: toxicity; settings: salmonella enterica subsp. enterica serovar typhimurium
# Method in brief: (§1)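 Ames microplate format assay with strains TA98 and TA100, run with and without S9. Positive wells were counted per condition. The run was valid if positive controls gave more than 25 positive wells and negative controls fewer than 8.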
# Salmonella typhimurium [4] = test: Mutagenicity in Salmonella typhimurium TA100 assessed as increase in revertant colonies at 0.156 mg/ml in presence of Sprague-Dawley rat liver S9 fraction by Ames test relative to basal level; format: toxicity; settings: salmonella enterica subsp. enterica serovar typhimurium; method in brief: as §1
# Staphylococcus aureus [5] = test: Antibacterial activity against Staphylococcus aureus ATCC 25923 incubated after 24 hrs by resazurin dye based broth microdilution assay; format: functional; settings: ATCC 25923, 24 h
# Escherichia coli [6] = test: Antibacterial activity against Escherichia coli ATCC 35218 incubated after 24 hrs by resazurin dye based broth microdilution assay; format: functional; settings: ATCC 35218, 24 h
# Escherichia coli [7] = test: Antibacterial activity against Escherichia coli ATCC 25922 incubated after 24 hrs by resazurin dye based broth microdilution assay; format: functional; settings: ATCC 25922, 24 h
# Klebsiella pneumoniae = test: Antibacterial activity against Klebsiella pneumoniae ATCC 700603 incubated after 24 hrs by resazurin dye based broth microdilution assay; format: functional; settings: Klebsiella pneumoniae, 700603, 24 h
# Enterococcus faecalis [8] = test: Antibacterial activity against Enterococcus faecalis ATCC 29212 incubated after 24 hrs by resazurin dye based broth microdilution assay; format: functional; settings: ATCC 29212, 24 h
# Enterococcus faecalis [9] = test: Antibacterial activity against Enterococcus faecalis ATCC 51299 incubated after 24 hrs by resazurin dye based broth microdilution assay; format: functional; settings: ATCC 51299, 24 h
# Listeria monocytogenes = test: Antibacterial activity against Listeria monocytogenes ATCC 7644 incubated after 24 hrs by resazurin dye based broth microdilution assay; format: functional; settings: ATCC 7644, 24 h
# Pseudomonas aeruginosa = test: Antibacterial activity against Pseudomonas aeruginosa ATCC 27853 incubated after 24 hrs by resazurin dye based broth microdilution assay; format: functional; settings: ATCC 27853, 24 h
# Staphylococcus aureus [10] = test: Antibacterial activity against Staphylococcus aureus ATCC 25923 assessed as decrease in ATP level at […] ug/ml after 24 hrs by BacTiter-Glo reagent based bioluminescence assay; format: functional
# [11] = test system: Escherichia coli ATCC 25922; test: Inhibition of Escherichia coli DNA gyrase assessed as inhibition of enzyme-mediated supercoiling of relaxed pHOT1 DNA substrate after 30 mins by gel electrophoresis method
# Method in brief: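 E. coli DNA gyrase (1 U) was incubated with relaxed pHOT1 DNA substrate (0.25 µg) for 30 min at 37 °C. Compounds were tested at 15.6, 7.8, 3.9 and 1.95 µg/L. Controls were supercoiled DNA, relaxed DNA, relaxed DNA plus gyrase, and 1% DMSO. Supercoiling was read by agarose gel electrophoresis.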
# NIH3T3 = test: Cytotoxicity against mouse NIH/3T3 cells assessed as reduction in cell proliferation after 24 hrs by MTT assay; format: cell-based; settings: NIH3T3, 24 h
# [12] = Selectivity index, ratio of IC50 for mouse NIH/3T3 cells to MIC90 for Pseudomonas aeruginosa ATCC 27853; format: toxicity; settings: read-out: Selectivity Index
# Salmonella typhimurium [13] = test: Mutagenicity in Salmonella typhimurium TA98 assessed as increase in revertant colonies at 0.3125 mg/ml in presence of Sprague-Dawley rat liver S9 fraction by Ames test relative to basal level; format: toxicity; settings: salmonella enterica subsp. enterica serovar typhimurium; method in brief: as §1
# Salmonella typhimurium [14] = test: Mutagenicity in Salmonella typhimurium TA98 assessed as increase in revertant colonies at 0.625 mg/ml in presence of Sprague-Dawley rat liver S9 fraction by Ames test relative to basal level; format: toxicity; settings: salmonella enterica subsp. enterica serovar typhimurium; method in brief: as §1
# Salmonella typhimurium [15] = test: Mutagenicity in Salmonella typhimurium TA98 assessed as increase in revertant colonies at 1.25 mg/ml in presence of Sprague-Dawley rat liver S9 fraction by Ames test relative to basal level; format: toxicity; settings: salmonella enterica subsp. enterica serovar typhimurium; method in brief: as §1
# Salmonella typhimurium [16] = test: Mutagenicity in Salmonella typhimurium TA98 assessed as increase in revertant colonies at 2.5 mg/ml in presence of Sprague-Dawley rat liver S9 fraction by Ames test relative to basal level; format: toxicity; settings: salmonella enterica subsp. enterica serovar typhimurium; method in brief: as §1
# Salmonella typhimurium [17] = test: Mutagenicity in Salmonella typhimurium TA98 assessed as increase in revertant colonies at 5 mg/ml in presence of Sprague-Dawley rat liver S9 fraction by Ames test relative to basal level; format: toxicity; settings: salmonella enterica subsp. enterica serovar typhimurium; method in brief: as §1
# Salmonella typhimurium [18] = test: Mutagenicity in Salmonella typhimurium TA98 assessed as increase in revertant colonies at 0.156 mg/ml in absence of Sprague-Dawley rat liver S9 fraction by Ames test relative to basal level; format: toxicity; settings: salmonella enterica subsp. enterica serovar typhimurium; method in brief: as §1
# Salmonella typhimurium [19] = test: Mutagenicity in Salmonella typhimurium TA98 assessed as increase in revertant colonies at 0.3125 mg/ml in absence of Sprague-Dawley rat liver S9 fraction by Ames test relative to basal level; format: toxicity; settings: salmonella enterica subsp. enterica serovar typhimurium; method in brief: as §1
# Salmonella typhimurium [20] = test: Mutagenicity in Salmonella typhimurium TA98 assessed as increase in revertant colonies at 0.625 mg/ml in absence of Sprague-Dawley rat liver S9 fraction by Ames test relative to basal level; format: toxicity; settings: salmonella enterica subsp. enterica serovar typhimurium; method in brief: as §1
# Salmonella typhimurium [21] = test: Mutagenicity in Salmonella typhimurium TA98 assessed as increase in revertant colonies at 1.25 mg/ml in absence of Sprague-Dawley rat liver S9 fraction by Ames test relative to basal level; format: toxicity; settings: salmonella enterica subsp. enterica serovar typhimurium; method in brief: as §1
# Salmonella typhimurium [22] = test: Mutagenicity in Salmonella typhimurium TA98 assessed as increase in revertant colonies at 2.5 mg/ml in absence of Sprague-Dawley rat liver S9 fraction by Ames test relative to basal level; format: toxicity; settings: salmonella enterica subsp. enterica serovar typhimurium; method in brief: as §1
# Salmonella typhimurium [23] = test: Mutagenicity in Salmonella typhimurium TA98 assessed as increase in revertant colonies at 5 mg/ml in absence of Sprague-Dawley rat liver S9 fraction by Ames test relative to basal level; format: toxicity; settings: salmonella enterica subsp. enterica serovar typhimurium; method in brief: as §1
# Salmonella typhimurium [24] = test: Mutagenicity in Salmonella typhimurium TA100 assessed as increase in revertant colonies at 0.3125 mg/ml in presence of Sprague-Dawley rat liver S9 fraction by Ames test relative to basal level; format: toxicity; settings: salmonella enterica subsp. enterica serovar typhimurium; method in brief: as §1
# Salmonella typhimurium [25] = test: Mutagenicity in Salmonella typhimurium TA100 assessed as increase in revertant colonies at 0.625 mg/ml in presence of Sprague-Dawley rat liver S9 fraction by Ames test relative to basal level; format: toxicity; settings: salmonella enterica subsp. enterica serovar typhimurium; method in brief: as §1
# Salmonella typhimurium [26] = test: Mutagenicity in Salmonella typhimurium TA100 assessed as increase in revertant colonies at 1.25 mg/ml in presence of Sprague-Dawley rat liver S9 fraction by Ames test relative to basal level; format: toxicity; settings: salmonella enterica subsp. enterica serovar typhimurium; method in brief: as §1
# Salmonella typhimurium [27] = test: Mutagenicity in Salmonella typhimurium TA100 assessed as increase in revertant colonies at 2.5 mg/ml in presence of Sprague-Dawley rat liver S9 fraction by Ames test relative to basal level; format: toxicity; settings: salmonella enterica subsp. enterica serovar typhimurium; method in brief: as §1
# Salmonella typhimurium [28] = test: Mutagenicity in Salmonella typhimurium TA100 assessed as increase in revertant colonies at 5 mg/ml in presence of Sprague-Dawley rat liver S9 fraction by Ames test relative to basal level; format: toxicity; settings: salmonella enterica subsp. enterica serovar typhimurium; method in brief: as §1
# Salmonella typhimurium [29] = test: Mutagenicity in Salmonella typhimurium TA100 assessed as increase in revertant colonies at 0.156 mg/ml in absence of Sprague-Dawley rat liver S9 fraction by Ames test relative to basal level; format: toxicity; settings: salmonella enterica subsp. enterica serovar typhimurium; method in brief: as §1
# Salmonella typhimurium [30] = test: Mutagenicity in Salmonella typhimurium TA100 assessed as increase in revertant colonies at 0.3125 mg/ml in absence of Sprague-Dawley rat liver S9 fraction by Ames test relative to basal level; format: toxicity; settings: salmonella enterica subsp. enterica serovar typhimurium; method in brief: as §1
# Salmonella typhimurium [31] = test: Mutagenicity in Salmonella typhimurium TA100 assessed as increase in revertant colonies at 0.625 mg/ml in absence of Sprague-Dawley rat liver S9 fraction by Ames test relative to basal level; format: toxicity; settings: salmonella enterica subsp. enterica serovar typhimurium; method in brief: as §1
# Salmonella typhimurium [32] = test: Mutagenicity in Salmonella typhimurium TA100 assessed as increase in revertant colonies at 1.25 mg/ml in absence of Sprague-Dawley rat liver S9 fraction by Ames test relative to basal level; format: toxicity; settings: salmonella enterica subsp. enterica serovar typhimurium; method in brief: as §1
# Salmonella typhimurium [33] = test: Mutagenicity in Salmonella typhimurium TA100 assessed as increase in revertant colonies at 2.5 mg/ml in absence of Sprague-Dawley rat liver S9 fraction by Ames test relative to basal level; format: toxicity; settings: salmonella enterica subsp. enterica serovar typhimurium; method in brief: as §1
# Salmonella typhimurium [34] = test: Mutagenicity in Salmonella typhimurium TA100 assessed as increase in revertant colonies at 5 mg/ml in absence of Sprague-Dawley rat liver S9 fraction by Ames test relative to basal level; format: toxicity; settings: salmonella enterica subsp. enterica serovar typhimurium; method in brief: as §1
structure (smiles),measurement,setting,value
CN(C)CCCN1CCN(c2nc3c(cc2F)c(=O)c(C(=O)O)cn3-c2ccc(F)cc2F)CC1,selectivity ratio,[1],54
same,selectivity ratio,[2],54
same,fold change (FC),Salmonella typhimurium [3],0
same,fold change (FC),Salmonella typhimurium [4],0
same,MIC90,Staphylococcus aureus [5],1.95 µg/mL
same,MIC90,Escherichia coli [6],1.95 µg/mL
same,MIC90,Escherichia coli [7],1.95 µg/mL
same,MIC90,Klebsiella pneumoniae,7.8 µg/mL
same,MIC90,Enterococcus faecalis [8],3.9 µg/mL
same,MIC90,Enterococcus faecalis [9],3.9 µg/mL
same,MIC90,Listeria monocytogenes,7.8 µg/mL
same,MIC90,Pseudomonas aeruginosa,7.8 µg/mL
same,Activity,Staphylococcus aureus [10],Active
same,inhibition,[11],Dose-dependent effect
same,IC50,NIH3T3,440 µg/mL
same,selectivity ratio,[12],54
same,fold change (FC),Salmonella typhimurium [13],0.11
same,fold change (FC),Salmonella typhimurium [14],0
same,fold change (FC),Salmonella typhimurium [15],0
same,fold change (FC),Salmonella typhimurium [16],0
same,fold change (FC),Salmonella typhimurium [17],0
same,fold change (FC),Salmonella typhimurium [18],0
same,fold change (FC),Salmonella typhimurium [19],0
same,fold change (FC),Salmonella typhimurium [20],0
same,fold change (FC),Salmonella typhimurium [21],0
same,fold change (FC),Salmonella typhimurium [22],0
same,fold change (FC),Salmonella typhimurium [23],0
same,fold change (FC),Salmonella typhimurium [24],0
same,fold change (FC),Salmonella typhimurium [25],0
same,fold change (FC),Salmonella typhimurium [26],0
same,fold change (FC),Salmonella typhimurium [27],0
same,fold change (FC),Salmonella typhimurium [28],0
same,fold change (FC),Salmonella typhimurium [29],0
same,fold change (FC),Salmonella typhimurium [30],0
same,fold change (FC),Salmonella typhimurium [31],0
same,fold change (FC),Salmonella typhimurium [32],0
same,fold change (FC),Salmonella typhimurium [33],0
same,fold change (FC),Salmonella typhimurium [34],0
